In ChEMBL document CHEMBL1132449, “Pyrroloquinoxaline derivatives as high-affinity and selective 5-HT(3) receptor agonists: synthesis, further structure-activity relationships, and biological studies” (J Med Chem, 1999):

Experiments:
[1] = biological target: T1, Serotonin 3 (5-HT3) receptor (Rattus norvegicus, UniProt P35563+Q9JJ16); assay: The compound was tested for the binding affinity against 5-hydroxytryptamine 3 receptor using [3H]zacopride as radioligand.; assay type: protein-complex assay
T1 sequence (P35563 whole entry): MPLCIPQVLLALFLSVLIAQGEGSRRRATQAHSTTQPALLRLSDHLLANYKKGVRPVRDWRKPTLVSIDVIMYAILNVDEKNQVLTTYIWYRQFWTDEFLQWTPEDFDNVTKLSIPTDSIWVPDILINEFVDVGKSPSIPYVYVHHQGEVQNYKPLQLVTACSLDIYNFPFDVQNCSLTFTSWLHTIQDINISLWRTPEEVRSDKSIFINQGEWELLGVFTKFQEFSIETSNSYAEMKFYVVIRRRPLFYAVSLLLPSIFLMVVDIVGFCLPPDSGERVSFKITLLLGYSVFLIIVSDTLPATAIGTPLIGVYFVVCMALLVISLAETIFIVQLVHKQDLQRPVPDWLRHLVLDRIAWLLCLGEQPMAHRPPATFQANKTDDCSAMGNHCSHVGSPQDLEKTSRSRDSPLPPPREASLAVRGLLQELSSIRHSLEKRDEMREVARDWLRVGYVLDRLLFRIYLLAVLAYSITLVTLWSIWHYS
T1 sequence (Q9JJ16 whole entry): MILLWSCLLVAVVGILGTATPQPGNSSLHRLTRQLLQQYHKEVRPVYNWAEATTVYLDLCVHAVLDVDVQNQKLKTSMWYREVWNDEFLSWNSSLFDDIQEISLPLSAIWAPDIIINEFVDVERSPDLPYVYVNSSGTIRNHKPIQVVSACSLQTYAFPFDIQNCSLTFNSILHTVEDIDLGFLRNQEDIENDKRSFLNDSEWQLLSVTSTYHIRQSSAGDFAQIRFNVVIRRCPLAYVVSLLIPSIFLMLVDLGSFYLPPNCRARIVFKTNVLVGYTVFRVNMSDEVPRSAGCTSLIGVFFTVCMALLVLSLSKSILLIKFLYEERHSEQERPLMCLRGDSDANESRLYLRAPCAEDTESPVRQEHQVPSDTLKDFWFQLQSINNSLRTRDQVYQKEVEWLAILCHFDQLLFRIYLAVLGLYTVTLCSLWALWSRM

[2] = biological target: 5-hydroxytryptamine receptor 2A (Rattus norvegicus, UniProt P14842); assay: The compound was tested for the binding affinity against 5-hydroxytryptamine 2A receptor using [3H]ketanserin as radioligand.
Sequence of 5-hydroxytryptamine receptor 2A (P14842 whole entry): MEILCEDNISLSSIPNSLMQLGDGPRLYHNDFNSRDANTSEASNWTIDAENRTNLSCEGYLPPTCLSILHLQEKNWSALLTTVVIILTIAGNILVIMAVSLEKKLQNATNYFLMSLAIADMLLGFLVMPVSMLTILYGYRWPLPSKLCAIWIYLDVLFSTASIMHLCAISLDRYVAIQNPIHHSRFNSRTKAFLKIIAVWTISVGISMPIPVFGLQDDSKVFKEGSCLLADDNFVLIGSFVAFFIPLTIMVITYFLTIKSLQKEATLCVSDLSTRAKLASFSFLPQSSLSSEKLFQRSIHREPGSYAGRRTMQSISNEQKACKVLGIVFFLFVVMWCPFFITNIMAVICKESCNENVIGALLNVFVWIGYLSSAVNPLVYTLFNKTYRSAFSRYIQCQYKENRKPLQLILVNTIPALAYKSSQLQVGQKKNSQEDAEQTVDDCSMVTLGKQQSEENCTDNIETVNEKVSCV

[3] = biological target: T2, 5-hydroxytryptamine receptor 2C (Rattus norvegicus, UniProt P08909); assay: The compound was tested for the binding affinity against 5-hydroxytryptamine 2C receptor using [3H]Mesulergine as radioligand.
T2 sequence (P08909 whole entry): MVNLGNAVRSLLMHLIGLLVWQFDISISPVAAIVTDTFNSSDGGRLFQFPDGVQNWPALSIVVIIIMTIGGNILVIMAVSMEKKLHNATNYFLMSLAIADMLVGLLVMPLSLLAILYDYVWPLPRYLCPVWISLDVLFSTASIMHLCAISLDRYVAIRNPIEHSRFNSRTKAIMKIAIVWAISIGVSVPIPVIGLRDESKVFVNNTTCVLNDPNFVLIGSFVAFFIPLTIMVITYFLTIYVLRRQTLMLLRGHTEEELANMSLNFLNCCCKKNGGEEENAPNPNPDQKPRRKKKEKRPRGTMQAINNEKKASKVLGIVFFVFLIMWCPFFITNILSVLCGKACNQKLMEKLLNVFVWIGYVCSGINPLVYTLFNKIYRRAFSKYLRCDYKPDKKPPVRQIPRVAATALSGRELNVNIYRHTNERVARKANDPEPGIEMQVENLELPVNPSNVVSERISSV

[4] = biological target: T1, Serotonin 3 (5-HT3) receptor; assay: Binding affinity against 5-hydroxytryptamine 3 (5-HT3) receptor from rat cortical homogenate using [3H]zacopride as radioligand
Outline: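 Male rat cortices, stored at -80 °C, were homogenized in ice-cold 25 mM Tris HCl pH 7.4 and spun at 50000g. Membranes were preincubated 10 min at 37 °C, washed, and resuspended with 10 µM pargyline (10 mg tissue/sample). They were incubated with 0.4 nM (final) [3H]zacopride for 30 min at 25 °C, filtered through PEI-treated GF/B and counted. IC50 came from dose-inhibition curves, mean ± SEM of three determinations.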

NG108-15 [5] = assay: The compound was tested for efficacy against 5-Hydroxytryptamine 3 receptor by measuring [14C]guanidinium uptake on NG108-15 cells; PA=Partial agonist; assay type: functional, cell-based; settings: filed as partial agonist
Outline: (§1)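 NG108-15 cells, grown 2 days, were washed in HEPES saline pH 7.4. They were exposed 10 min at 37 °C to buffer (135 mM NaCl, 10 mM guanidinium) with […] [14C]guanidinium, 1 mM 5-HT, […] and/or 8 drug concentrations. Cells were washed in ice-cold choline buffer, dissolved in NaOH and counted by scintillation. Assays run in triplicate.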

[6] = biological target: Serotonin 3 (5-HT3) receptor; assay: Effective concentration against 5-Hydroxytryptamine 3 receptor by measuring [14C]guanidinium uptake on NG108-15 cells.; assay type: functional, cell-based
NG108-15 [7] = assay: The compound was tested for efficacy against 5-Hydroxytryptamine 3 receptor by measuring [14C]guanidinium uptake on NG108-15 cells.; A = Agonist; assay type: functional, cell-based; settings: filed as agonist; outline: as §1
[8] = biological target: T1, Serotonin 3 (5-HT3) receptor; assay: The compound was tested for binding affinity against 5-hydroxytryptamine 3 receptor from NG108-15 cells using [3H]zacopride as radioligand; assay type: cell-based
Outline: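 NG108-15 cells were grown in DMEM with 10% inactivated FCS plus HAT at 37 °C, 10% CO2, harvested by shaking and pelleted. About 420 000 cells/sample in 50 mM Tris HCl pH 7.5 with 25 mM NaCl were incubated with 0.4 nM (final) [3H]zacopride for 60 min at 25 °C, then filtered and counted. IC50 is mean ± SEM of three determinations.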

[9] = biological target: 5-hydroxytryptamine receptor 1B (Rattus norvegicus, UniProt P28564); assay: The compound was tested for the binding affinity against 5-hydroxytryptamine 1B receptor using [3H]5-HT as radioligand.
Sequence of 5-hydroxytryptamine receptor 1B (P28564 whole entry): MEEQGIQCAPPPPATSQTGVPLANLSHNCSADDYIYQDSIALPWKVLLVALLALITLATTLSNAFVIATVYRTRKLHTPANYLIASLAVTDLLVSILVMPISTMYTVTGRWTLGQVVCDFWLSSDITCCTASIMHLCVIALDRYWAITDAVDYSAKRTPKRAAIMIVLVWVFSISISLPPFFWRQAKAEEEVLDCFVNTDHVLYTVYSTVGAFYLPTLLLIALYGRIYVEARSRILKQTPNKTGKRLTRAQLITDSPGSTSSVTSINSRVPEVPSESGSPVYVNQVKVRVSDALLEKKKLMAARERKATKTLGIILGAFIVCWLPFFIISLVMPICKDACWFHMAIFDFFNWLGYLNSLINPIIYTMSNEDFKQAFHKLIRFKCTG

[10] = biological target: 5-hydroxytryptamine receptor 4 (Cavia porcellus, UniProt O70528); assay: The compound was tested for the binding affinity against 5-hydroxytryptamine 4 receptor using [3H]GR-113808 as radioligand.
Sequence of 5-hydroxytryptamine receptor 4 (O70528 whole entry): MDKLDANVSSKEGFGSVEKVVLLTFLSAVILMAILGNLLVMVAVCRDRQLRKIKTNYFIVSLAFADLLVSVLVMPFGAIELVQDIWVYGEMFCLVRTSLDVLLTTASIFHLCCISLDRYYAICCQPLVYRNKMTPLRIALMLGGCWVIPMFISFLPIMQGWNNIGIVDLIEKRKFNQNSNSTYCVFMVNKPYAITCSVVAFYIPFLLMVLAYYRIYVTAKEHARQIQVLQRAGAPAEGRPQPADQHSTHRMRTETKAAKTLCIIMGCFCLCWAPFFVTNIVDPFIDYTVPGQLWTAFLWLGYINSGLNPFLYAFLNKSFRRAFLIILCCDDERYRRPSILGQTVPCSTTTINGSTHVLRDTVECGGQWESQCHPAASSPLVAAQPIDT

[11] = biological target: T3, 5-hydroxytryptamine receptor 1A (Rattus norvegicus, UniProt P19327); assay: The compound was tested for the binding affinity against 5-hydroxytryptamine 1A receptor using [3H]8-OH-DPAT as radioligand.
T3 sequence (P19327 whole entry): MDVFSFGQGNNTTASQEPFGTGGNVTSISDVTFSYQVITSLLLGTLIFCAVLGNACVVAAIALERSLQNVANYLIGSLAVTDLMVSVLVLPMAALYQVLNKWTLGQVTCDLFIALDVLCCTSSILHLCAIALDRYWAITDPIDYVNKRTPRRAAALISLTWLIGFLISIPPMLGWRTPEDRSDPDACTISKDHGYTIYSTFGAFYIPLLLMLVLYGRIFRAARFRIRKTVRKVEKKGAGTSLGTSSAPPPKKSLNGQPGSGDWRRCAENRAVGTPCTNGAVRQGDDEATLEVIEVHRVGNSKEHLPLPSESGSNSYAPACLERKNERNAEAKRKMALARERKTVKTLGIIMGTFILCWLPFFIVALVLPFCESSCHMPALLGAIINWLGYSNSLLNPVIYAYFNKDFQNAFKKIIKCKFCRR

Compound | IC50 [4] | EC50 [6] | further results
c1ccc2nc(N3CCNCC3)ccc2c1 [QUIPAZINE] | 3.8 nM | – | Ki [1]: 6.31 nM; Ki [2]: 794 nM; Ki [3]: 316 nM; Efficacy (NG108-15 [5]): Partial agonist
c1csc(CN2CCN(c3nc4ccccc4n4cccc34)CC2)c1 | 22 nM | – | –
CN1CCN(c2nc3ccccc3n3ccnc23)CC1 | 3.8 nM | 15 nM | Efficacy (NG108-15 [7]): Agonist
Fc1cccc2nc(N3CCN(Cc4cccs4)CC3)c3cccn3c12 | 60 nM | – | –
Fc1ccc2c(c1)nc(N1CCN(Cc3ccccc3)CC1)c1cccn12 | 13 nM | 4.2 nM | Efficacy (NG108-15 [5]): Partial agonist
Cc1cccc2nc(N3CCN(Cc4ccccc4)CC3)c3cccn3c12 | 8.8 nM | 12 nM | Efficacy (NG108-15 [7]): Agonist
OCCN1CCN(c2nc3cccnc3n3ccnc23)CC1 | 38 nM | – | –
c1cnc2nc(N3CCNCC3)c3cccn3c2c1 | 3.1 nM | – | –
CN1CCN(c2nc3cc(F)ccc3n3ccnc23)CC1 | 5.2 nM | 7.2 nM | Efficacy (NG108-15 [7]): Agonist
CN1CCN(C2=NC=CN3CCN=C23)CC1 | 3650 nM | – | –
CN1CCN(c2nccn3cccc23)CC1 | 1930 nM | – | –
OCCN1CCN(c2nc3cc(F)ccc3n3cccc23)CC1 | 2.6 nM | 2.4 nM | Efficacy (NG108-15 [7]): Agonist
Fc1ccc2c(c1)nc(N1CCN(Cc3cccs3)CC1)c1cccn12 | 12 nM | – | –
CN1CCN(c2nc3cc(Cl)c(Cl)cc3n3cccc23)CC1 | 97 nM | – | –
CN1CCN(c2nc3cc(O)ccc3n3cccc23)CC1 | 0.67 nM | 1.6 nM | Efficacy (NG108-15 [7]): Agonist
Cc1cc2nc(N3CCN(Cc4ccccc4)CC3)c3cccn3c2cc1C | 44 nM | – | –
c1csc(CN2CCN(c3nc4cccnc4n4cccc34)CC2)c1 | 3.6 nM | – | Ki [1]: 3.16 nM; IC50 [8]: 6.4 nM; Ki [9]: 3980 nM; Ki [2]: 1580 nM; Ki [10]: > 10000 nM; Ki [11]: > 10000 nM; Ki [3]: > 10000 nM
CN1[C@@H]2CC[C@H]1C[C@@H](OC(=O)c1cc(Cl)cc(Cl)c1)C2 [BEMESETRON] | 97 nM | – | –
Clc1cc2nc(N3CCN(Cc4ccccc4)CC3)c3cccn3c2cc1Cl | 118 nM | – | –
CN1CCN(c2nc3cccnc3n3ccnc23)CC1 | 6.6 nM | – | –
